Reference: article PMC8012241 (Alzheimer's & Dementia : Translational Research & Clinical …, 2021)
Values belong to the compound of their own block, whether it stands above or below them. Peptide text beside a SMILES is read from it.

What was measured:
[1] = target: solid insoluble form Aβ42 (s‐Aβ42) (Homo sapiens, UniProt P05067); assay: Proteolysis of solid insoluble s-Aβ42 by the peptide; type: biochemical; settings: over 7 days; 27% with peptide minus 17% without
How it was run: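 s-Aβ42 (0.3 mg), washed with CH3CN and CH3OH, was incubated with or without peptide (1 mM final) with HSA (0.125% w/v) in PBS at 37°C for 7 days, at five times the a-Aβ42 scale. HPLC was run daily and fragments were identified by ESI-MS. Solid weight was recorded on day 0 and day 7. The net decrease ratio is the with-peptide decrease minus the without-peptide decrease.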

[2] = Plasma clearance following intravenous bolus injection; type: in vivo, Male Wistar/ST rats; settings: rat
[3] = Plasma level and brain uptake following intraperitoneal and nasal administration; type: in vivo, male ddY mice; settings: mouse; for AUC(0-t): male, ddY, 1 mg
How it was run: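 Male ddY mice (25 g) received 1 mg of peptide either intranasally into the left nostril (100 mg/mL in PBS, 10 µL) or intraperitoneally (10 mg/mL in PBS). Blood was drawn at 5, 15 and 30 min. Brains were taken at 30 min after saline/heparin cardiac perfusion. Plasma and brain homogenate were extracted with methanol and assayed by positive-mode LC/MS on C18 (acetonitrile:0.1% acetic acid 10/90). AUC was computed to 30 min.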

A549 cells = assay: Effect on the growth of A549 cells; type: cell-based, human; settings: 72 hours
How it was run: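 A549 cells were grown in DMEM with 10% FBS and penicillin/streptomycin at 37°C in 5% CO2, then seeded at 4 x 10^3 cells/well. After 24 h the medium was replaced and cells were treated with 0.2 mM test peptide, 0.2 mM FLAG peptide or 4 µM cisplatin for 72 h. WST-8 was added for 1 h. Absorbance was read at 450 nm against a 620 nm reference.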

[4] = In vitro stability in plasma and whole blood; type: in vitro ADME; settings: data not shown
[5] = target: authentic soluble form Aβ42 (a‐Aβ42) (Homo sapiens, UniProt P05067); settings: cleaved in the central region; cited from earlier work
amyloid beta 42 (Aβ42) = settings: serine protease inhibitor AEBSF; cited from earlier work
[6] = male, Wistar/ST, plasma, iv, 2 mg/animal

Chain of solid insoluble form Aβ42 (s‐Aβ42) (P05067 672-713): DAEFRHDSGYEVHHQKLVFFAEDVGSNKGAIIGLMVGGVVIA
Chain of authentic soluble form Aβ42 (a‐Aβ42) (P05067 672-713): as above

decreasing ratio of s‐Aβ42 by ANA‐TA9 (corrected for incubation without peptide) [1]: 10%
AUC [2, 6]: 124 ng·h/mL
clearance [2, 6]: 270 mL/min
initial half‐life in plasma ([2]; i.v. bolus 2 mg/head, LC/MS): 10 s
plasma concentration post‐injection ([2]; i.v. bolus 2 mg/head, within 15 minutes post-injection, LC/MS): below the detection limit
AUC(0-t) ([3]; inhaled or intranasal): 27.2 ng·h/mL
AUC(0-t) ([3]; ip): 193 ng·h/mL
nasal AUC as percentage of intraperitoneal AUC ([3]; up to 30 minutes, 1 mg each route): 14%
in vitro stability in plasma and whole blood [4]: not particularly labile
Compound: CC[C@H](C)[C@H](NC(=O)[C@H](CCSC)NC(=O)[C@H](CCCNC(=N)N)NC(=O)[C@H](Cc1ccc(O)cc1)NC(=O)[C@H](C)NC(=O)[C@H](CCC(N)=O)NC(=O)CNC(=O)[C@H](CCCCN)NC(=O)[C@@H](N)CO)C(=O)O [ANA‐TA9] (H-SKGQAYRMI-OH)
effect on the growth of A549 cells (A549 cells; 0.2 mM, WST-8, compared to 0.2 mM FLAG peptide control): did not show a significant inhibitory effect

Compound: [NH2][Pt]([NH2])([Cl])[Cl] [CDDP, Cisplatin, reference compound]
effect on the growth of A549 cells (A549 cells; 4 μM, WST-8, positive control): inhibited the growth

Compound: YKGSGFRMI [JAL‐TA9]
cleavage of a‐Aβ42 and s‐Aβ42 [5]: cleaved
effect of AEBSF on proteolytic activity (amyloid beta 42 (Aβ42)): completely inhibited
